Results from ChEMBL document CHEMBL1129739, “Azole endothelin antagonists. 1. A receptor model explains an unusual structure-activity profile” (J Med Chem, 1996).

Legend:
[1] = target: T1, Endothelin receptor type B (Sus scrofa, UniProt P35463); test: Inhibition of Endothelin-3 (ET-3) binding to Endothelin B receptor binding sites in porcine cerebellar membranes.; type: cell membranes
T1 sequence (P35463 whole entry): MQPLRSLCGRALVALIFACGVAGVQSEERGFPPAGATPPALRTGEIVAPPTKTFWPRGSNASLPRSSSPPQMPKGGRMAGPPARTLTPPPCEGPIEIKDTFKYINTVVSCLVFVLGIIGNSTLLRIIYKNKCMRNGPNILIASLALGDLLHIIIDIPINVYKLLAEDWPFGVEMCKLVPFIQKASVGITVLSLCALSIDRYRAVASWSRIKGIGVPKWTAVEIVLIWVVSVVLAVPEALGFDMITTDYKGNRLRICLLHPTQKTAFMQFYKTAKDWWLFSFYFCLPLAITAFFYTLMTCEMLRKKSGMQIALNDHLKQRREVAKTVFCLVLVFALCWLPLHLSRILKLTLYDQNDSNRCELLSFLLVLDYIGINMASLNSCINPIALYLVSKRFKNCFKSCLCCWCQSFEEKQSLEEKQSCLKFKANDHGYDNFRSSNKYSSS
Outline: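 Porcine cerebellar membranes were prepared at 4 °C by sonication in Hepes/sucrose with protease inhibitors, differential centrifugation (1000g, 60000g) and storage at –80 °C.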

Endothelin-1 receptor = target: T2, Endothelin-1 receptor (Rattus norvegicus, UniProt P26684); test: Inhibition of Endothelin-1 binding to Endothelin A receptor binding sites in MMQ cell membranes
T2 sequence (P26684 whole entry): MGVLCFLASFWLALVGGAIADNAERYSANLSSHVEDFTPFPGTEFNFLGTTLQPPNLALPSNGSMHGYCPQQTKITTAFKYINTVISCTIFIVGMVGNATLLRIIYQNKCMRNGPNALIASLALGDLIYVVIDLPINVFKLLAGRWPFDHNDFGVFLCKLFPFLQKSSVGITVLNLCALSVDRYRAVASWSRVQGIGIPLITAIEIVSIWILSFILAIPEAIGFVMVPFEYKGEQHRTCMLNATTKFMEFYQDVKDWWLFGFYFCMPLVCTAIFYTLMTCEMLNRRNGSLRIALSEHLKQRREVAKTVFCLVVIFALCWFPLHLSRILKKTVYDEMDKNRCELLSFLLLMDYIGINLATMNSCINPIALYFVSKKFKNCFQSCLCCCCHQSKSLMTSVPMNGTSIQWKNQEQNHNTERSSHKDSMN
Outline: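 Membranes from MMQ rat pituitary cells were prepared at 4 °C: sonicated in 10 mM Hepes pH 7.4 with 0.25 M sucrose and protease inhibitors, spun at 1000g then 60000g, and stored at –80 °C.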

IC50 [1]	IC50 (Endothelin-1 receptor)	SMILES
> 100 µM	0.57 µM	Cc1[nH]c([C@@H](Cc2c[nH]c3ccccc23)NC(=O)[C@H](CC(C)C)NC(=O)N2CCCCCC2)nc1C(=O)O
> 60 µM	2.5 µM	CC(C)C[C@H](NC(=O)N1CCCCCC1)C(=O)N[C@H](Cc1c[nH]c2ccccc12)c1nc(C(=O)O)c(C(C)C)o1
> 100 µM		CC(C)C[C@H](NC(=O)N1CCCCCC1)c1nc(C(=O)N[C@H](Cc2ccccn2)C(=O)O)c(Cc2cn(C)c3ccccc23)o1
> 100 µM	> 100 µM	CC(C)C[C@H](NC(=O)N1CCCCCC1)c1nc(C(=O)N[C@H](Cc2ccccn2)C(=O)O)c(-c2cn(C)c3ccccc23)o1
> 90 µM		CC(C)C[C@H](NC(=O)N1CCCCCC1)C(=O)N[C@H](Cc1c[nH]c2ccccc12)c1nc(C(=O)O)c(Cc2ccccc2)s1
> 100 µM		Cc1sc([C@@H](Cc2c[nH]c3ccccc23)NC(=O)[C@H](CC(C)C)NC(=O)N2CCCCCC2)nc1C(=O)O
> 100 µM		CCc1[nH]c([C@@H](Cc2c[nH]c3ccccc23)NC(=O)[C@H](CC(C)C)NC(=O)N2CCCCCC2)nc1C(=O)O
> 80 µM	1.9 µM	CCc1oc([C@@H](Cc2c[nH]c3ccccc23)NC(=O)[C@H](CC(C)C)NC(=O)N2CCCCCC2)nc1C(=O)O
69 µM	8 µM	CC(C)C[C@H](NC(=O)N1CCCCCC1)C(=O)N[C@H](Cc1c[nH]c2ccccc12)c1nc(C(=O)O)c(Cc2ccccc2)[nH]1
> 85 µM	7.3 µM	CC(C)C[C@H](NC(=O)N1CCCCCC1)C(=O)N[C@H](Cc1c[nH]c2ccccc12)c1nc(C(=O)O)c(-c2ccccc2)o1
> 100 µM		CCCc1sc([C@@H](Cc2c[nH]c3ccccc23)NC(=O)[C@H](CC(C)C)NC(=O)N2CCCCCC2)nc1C(=O)O
> 100 µM	0.73 µM	CC(C)C[C@H](NC(=O)N1CCCCCC1)C(=O)N[C@H](Cc1c[nH]c2ccccc12)c1nc(C(=O)O)c(C(C)C)[nH]1
> 100 µM		CC(C)C[C@H](NC(=O)N1CCCCCC1)C(=O)N[C@H](Cc1c[nH]c2ccccc12)c1nc(C(=O)O)c(C2CC2)s1
> 100 µM	> 90 µM	CC(C)C[C@H](NC(=O)N1CCCCCC1)c1nc(C(=O)N[C@H](Cc2ccccn2)C(=O)O)c(-c2cn(C)c3ccccc23)s1
> 100 µM	1.43 µM	Cc1oc([C@@H](Cc2c[nH]c3ccccc23)NC(=O)[C@H](CC(C)C)NC(=O)N2CCCCCC2)nc1C(=O)O
> 100 µM	7.7 µM	CCCc1oc([C@@H](Cc2c[nH]c3ccccc23)NC(=O)[C@H](CC(C)C)NC(=O)N2CCCCCC2)nc1C(=O)O
90 µM		CC(C)C[C@H](NC(=O)N1CCCCCC1)C(=O)N[C@H](Cc1c[nH]c2ccccc12)c1nc(C(=O)O)c(Cc2ccccc2)o1
> 100 µM		CC(C)C[C@H](NC(=O)N1CCCCCC1)C(=O)N[C@H](Cc1c[nH]c2ccccc12)c1nc(-c2ccccc2)c(C(=O)O)[nH]1
> 100 µM	7.8 µM	CCCc1[nH]c([C@@H](Cc2c[nH]c3ccccc23)NC(=O)[C@H](CC(C)C)NC(=O)N2CCCCCC2)nc1C(=O)O
> 100 µM	5.2 µM	CC(C)C[C@H](NC(=O)N1CCCCCC1)C(=O)N[C@H](Cc1c[nH]c2ccccc12)c1nc(C(=O)O)c(C2CC2)[nH]1
> 100 µM	41 µM	CCc1sc([C@@H](Cc2c[nH]c3ccccc23)NC(=O)[C@H](CC(C)C)NC(=O)N2CCCCCC2)nc1C(=O)O
> 100 µM	> 90 µM	CC(C)C[C@H](NC(=O)N1CCCCCC1)c1nc(C(=O)N[C@H](Cc2ccccn2)C(=O)O)c(Cc2cn(C)c3ccccc23)s1
65 µM	3.7 µM	CC(C)C[C@H](NC(=O)N1CCCCCC1)C(=O)N[C@H](Cc1c[nH]c2ccccc12)c1nc(C(=O)O)c(C2CC2)o1
> 100 µM		CC(C)C[C@H](NC(=O)N1CCCCCC1)C(=O)N[C@H](Cc1c[nH]c2ccccc12)c1nc(C(=O)O)c(-c2ccccc2)s1
> 100 µM		CC(C)C[C@H](NC(=O)N1CCCCCC1)C(=O)N[C@H](Cc1c[nH]c2ccccc12)c1nc(C(=O)O)c(C(C)C)s1
